What all share (type): functional
The test system of experiment [1] is Mycobacterium tuberculosis. Nature of the experiment: Antimycobacterial activity against fluoroquinolone-resistant Mycobacterium tuberculosis Beijing genotype isolates without carrying multiple mutation and harboring gyrA A90V mutant gene. The essentials: (§1)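 Ofloxacin MIC was determined on the first 65 FQ-resistant clinical isolates, and 64 regrew on subculture. Resistance was defined by the WHO 1% proportion method on Lowenstein-Jensen medium with ofloxacin at 2 μg/ml. Mutations were assigned by gyrA/gyrB sequencing and Beijing genotype by spoligotyping. The value is the median MIC per mutation, excluding isolates with multiple mutations or sequencing heteropeaks.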

The test system of experiment [2] is Mycobacterium tuberculosis. Nature of the experiment: Antimycobacterial activity against fluoroquinolone-resistant Mycobacterium tuberculosis Beijing genotype isolates without carrying multiple mutation and harboring gyrA D94A mutant gene. The essentials:
as §1

In experiment [3] the test system is Mycobacterium tuberculosis. Description: Antimycobacterial activity against fluoroquinolone-resistant Mycobacterium tuberculosis Beijing genotype isolates without carrying multiple mutation and harboring gyrA D94G mutant gene. The essentials: as §1
Experiment [4] relates to Mycobacterium tuberculosis. Nature of the experiment: Antimycobacterial activity against fluoroquinolone-resistant Mycobacterium tuberculosis Beijing genotype isolates without carrying multiple mutation and harboring gyrA D94N mutant gene. The essentials: as §1
The test system of experiment [5] is Mycobacterium tuberculosis. Description: Antimycobacterial activity against fluoroquinolone-resistant Mycobacterium tuberculosis Beijing genotype isolates without carrying multiple mutation and harboring gyrA D94Y mutant gene. The essentials: as §1
For experiment [6], the system named is Mycobacterium tuberculosis. Description: Antimycobacterial activity against fluoroquinolone-resistant Mycobacterium tuberculosis Beijing genotype isolates without carrying multiple mutation and harboring gyrB D500N mutant gene. The essentials: as §1
Experiment [7] relates to Mycobacterium tuberculosis. Description: Antimycobacterial activity against fluoroquinolone-resistant Mycobacterium tuberculosis Beijing genotype isolates without carrying multiple mutation and harboring gyrB D540D mutant gene. The essentials: as §1
Experiment [8] has as its system Mycobacterium tuberculosis. Nature of the experiment: Antimycobacterial activity against fluoroquinolone-resistant Mycobacterium tuberculosis Beijing genotype isolates without carrying mutation. The essentials:
as §1

Experiment [9] concerns Mycobacterium tuberculosis. Nature of the experiment: Antimycobacterial activity against fluoroquinolone-resistant Mycobacterium tuberculosis Beijing genotype isolates without carrying multiple mutation and harboring gyrB A90V and T539P mutant genes.
The subject of experiment [10] is Mycobacterium tuberculosis. Nature of the experiment: Antimycobacterial activity against mixture of fluoroquinolone-resistant and sensitive Mycobacterium tuberculosis Beijing genotype isolates carrying heteropeaks upon sequencing at mutation site and harboring gyrA A90V mutant gene. The essentials: (§2)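 Ofloxacin MIC was determined on isolates from the first 65 FQ-resistant clinical isolates, screened by the WHO 1% proportion method on Lowenstein-Jensen medium with ofloxacin at 2 μg/ml. Beijing genotype was assigned by spoligotyping.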

Experiment [11] deals with Mycobacterium tuberculosis. Description: Antimycobacterial activity against mixture of fluoroquinolone-resistant and sensitive Mycobacterium tuberculosis Beijing genotype isolates carrying heteropeaks upon sequencing at mutation site and harboring gyrA D94A mutant gene. The essentials:
as §2

Experiment [12] deals with Mycobacterium tuberculosis. Description: Antimycobacterial activity against mixture of fluoroquinolone-resistant and sensitive Mycobacterium tuberculosis Beijing genotype isolates carrying heteropeaks upon sequencing at mutation site and harboring gyrA D94G mutant gene. The essentials:
as §2

The subject of experiment [13] is Mycobacterium tuberculosis. Nature of the experiment: Antimycobacterial activity against mixture of fluoroquinolone-resistant and sensitive Mycobacterium tuberculosis Beijing genotype isolates carrying heteropeaks upon sequencing at mutation site and harboring gyrA D94N mutant gene. The essentials:
as §2

In experiment [14] the test system is Mycobacterium tuberculosis. Nature of the experiment: Antimycobacterial activity against mixture of fluoroquinolone-resistant and sensitive Mycobacterium tuberculosis Beijing genotype isolates carrying heteropeaks upon sequencing at mutation site and harboring gyrA D94Y mutant gene. The essentials:
as §2

The test system of experiment [15] is Mycobacterium tuberculosis. Nature of the experiment: Antimycobacterial activity against mixture of fluoroquinolone-resistant and sensitive Mycobacterium tuberculosis Beijing genotype isolates carrying heteropeaks upon sequencing at mutation site and harboring gyrA G88A mutant gene. The essentials: as §2
Experiment [16] deals with Mycobacterium tuberculosis. Nature of the experiment: Antimycobacterial activity against mixture of fluoroquinolone-resistant and sensitive Mycobacterium tuberculosis Beijing genotype isolates carrying heteropeaks upon sequencing at mutation site and harboring gyrB D500N mutant gene. The essentials:
as §2

The test system of experiment [17] is Mycobacterium tuberculosis. Nature of the experiment: Antimycobacterial activity against mixture of fluoroquinolone-resistant and sensitive Mycobacterium tuberculosis Beijing genotype isolates carrying heteropeaks upon sequencing at mutation site and harboring gyrB D540D mutant gene. The essentials: as §2
The subject of experiment [18] is Mycobacterium tuberculosis. Description: Antimycobacterial activity against mixture of fluoroquinolone-resistant and sensitive Mycobacterium tuberculosis Beijing genotype isolates carrying heteropeaks upon sequencing. The essentials: as §2
Experiment [19] has as its system Mycobacterium tuberculosis. Description: Antimycobacterial activity against mixture of fluoroquinolone-resistant and sensitive Mycobacterium tuberculosis Beijing genotype isolates carrying heteropeaks upon sequencing at mutation site and harboring gyrB A90V and D500A mutant genes. The essentials: as §2
The test system of experiment [20] is Mycobacterium tuberculosis. Description: Antimycobacterial activity against mixture of fluoroquinolone-resistant and sensitive Mycobacterium tuberculosis Beijing genotype isolates carrying heteropeaks upon sequencing at mutation site and harboring gyrB A90V and T539P mutant genes. The essentials: as §2
Experiment [21] relates to Mycobacterium tuberculosis. Description: Antimycobacterial activity against mixture of fluoroquinolone-resistant and sensitive Mycobacterium tuberculosis Beijing genotype isolates carrying heteropeaks upon sequencing at mutation site and harboring gyrA A90V and D94A mutant genes. The essentials: as §2
Experiment [22] relates to Mycobacterium tuberculosis. Description: Antimycobacterial activity against mixture of fluoroquinolone-resistant and sensitive Mycobacterium tuberculosis Beijing genotype isolates carrying heteropeaks upon sequencing at mutation site and harboring gyrA A90V and D94G mutant genes. The essentials: as §2
The subject of experiment [23] is Mycobacterium tuberculosis. Description: Antimycobacterial activity against mixture of fluoroquinolone-resistant and sensitive Mycobacterium tuberculosis Beijing genotype isolates carrying heteropeaks upon sequencing at mutation site and harboring gyrA D94G and D94A mutant genes. The essentials:
as §2

Results on 1 compound are retold here after ChEMBL document CHEMBL1687749, “Beijing genotype of Mycobacterium tuberculosis is significantly associated with high-level fluoroquinolone resistance in Vietnam” (2009).

Values after ≈ are worked out from the molar mass of the structure shown. Bounds are passed on as bounds.

The term MIC denotes the lowest concentration found to suppress growth. With `CC1COc2c(N3CCN(C)CC3)c(F)cc3c(=O)c(C(=O)O)cn1c23` (stereo not drawn) [OFLOXACIN], the MIC is 8 µg/mL (≈ 22.1 µM) in experiment [1]; 8 µg/mL (≈ 22.1 µM) in experiment [2]; 12 µg/mL (≈ 33.2 µM) in experiment [3]; 12 µg/mL (≈ 33.2 µM) in [4]; 12 µg/mL (≈ 33.2 µM) in [5]; >4 µg/mL in experiment [6]. The MIC was 12 µg/mL (≈ 33.2 µM) in experiment [7]; 4 µg/mL (≈ 11.1 µM) in experiment [8]; >12 µg/mL in experiment [9]; 8 µg/mL (≈ 22.1 µM) in experiment [10]; 8 µg/mL (≈ 22.1 µM) in experiment [11]; 12 µg/mL (≈ 33.2 µM) in experiment [12]. The MIC in experiment [13] is 12 µg/mL (≈ 33.2 µM); in [14] it was >12 µg/mL; in experiment [15] it was 12 µg/mL (≈ 33.2 µM); in experiment [16], 4 µg/mL (≈ 11.1 µM); in experiment [17], 12 µg/mL (≈ 33.2 µM); in experiment [18], 4 µg/mL (≈ 11.1 µM). The MIC in experiment [19] was 8 µg/mL (≈ 22.1 µM); in experiment [20], >12 µg/mL; in [21], 8 µg/mL (≈ 22.1 µM); in [22], 12 µg/mL (≈ 33.2 µM); in experiment [23], 12 µg/mL (≈ 33.2 µM).
